Experimental data: ChEMBL document CHEMBL1926537, “Catalytic inhibition of eukaryotic topoisomerases I and II by flavonol glycosides extracted from Vicia faba and Lotus edulis” (J Nat Prod, 2011)
Calls of active or inactive are those of the source. The calls are words filed in the database; no cut-off is given here.

Assays:
[1] = target: T1, DNA topoisomerase 1 (Homo sapiens, UniProt P11387); assay: Inhibition of human topoisomerase 1-mediated relation of supercoiled DNA after 45 mins
T1 sequence (P11387 whole entry): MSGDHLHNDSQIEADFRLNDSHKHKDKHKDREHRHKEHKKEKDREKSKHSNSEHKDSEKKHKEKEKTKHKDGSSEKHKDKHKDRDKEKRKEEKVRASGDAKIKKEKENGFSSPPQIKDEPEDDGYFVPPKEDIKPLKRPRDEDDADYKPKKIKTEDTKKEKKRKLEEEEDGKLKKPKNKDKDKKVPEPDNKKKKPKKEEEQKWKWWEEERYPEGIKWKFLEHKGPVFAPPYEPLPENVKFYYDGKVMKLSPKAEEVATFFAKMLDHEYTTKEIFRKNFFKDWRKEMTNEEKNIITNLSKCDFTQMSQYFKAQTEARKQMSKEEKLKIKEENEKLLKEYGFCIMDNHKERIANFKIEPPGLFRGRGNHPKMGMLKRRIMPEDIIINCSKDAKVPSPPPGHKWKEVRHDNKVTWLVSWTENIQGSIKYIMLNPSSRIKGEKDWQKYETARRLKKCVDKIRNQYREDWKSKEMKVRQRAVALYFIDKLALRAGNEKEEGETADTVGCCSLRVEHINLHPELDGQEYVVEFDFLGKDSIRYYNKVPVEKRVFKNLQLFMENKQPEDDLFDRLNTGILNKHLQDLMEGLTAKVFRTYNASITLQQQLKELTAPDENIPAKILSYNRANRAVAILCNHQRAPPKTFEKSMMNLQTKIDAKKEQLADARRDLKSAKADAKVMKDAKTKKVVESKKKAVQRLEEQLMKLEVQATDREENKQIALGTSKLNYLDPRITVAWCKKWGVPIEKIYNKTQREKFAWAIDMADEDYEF
Method in brief: (§1)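 Screened at 500 μM, then 100–500 μM. Read-out is 0.8% agarose gel with ethidium stain and densitometry of the supercoiled fraction. IC50 is the 50% inhibition of relaxation; triplicate, mean ± SEM.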

[2] = target: T2, DNA topoisomerase 2-alpha (Homo sapiens, UniProt P11388); assay: Inhibition of human topoisomerase 2-mediated relation of supercoiled DNA at 500 uM after 60 mins
[3] = target: T3, DNA topoisomerase 1 (Homo sapiens) (UniProt P11387); assay: Inhibition of human topoisomerase 1-mediated relation of supercoiled DNA at 500 uM after 45 mins; method in brief: as §1
T3 sequence (whole entry): T1 sequence (P11387 whole entry)

[4] = system: Triticum aestivum; assay: Inhibition of wheat germ topoisomerase 1-mediated relaxation of supercoiled DNA at 500 uM after 45 mins
Method in brief: (§2)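 Tested at 500 μM, then 75–1000 μM. Percent inhibition derived from the supercoiled fraction on 0.8% agarose gels stained with ethidium; IC50 at 50% inhibition of relaxation; triplicate, mean ± SEM.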

[5] = Inhibition of wheat germ topoisomerase 1-mediated relaxation of supercoiled DNA after 45 mins; parameters: species or system Triticum aestivum; method in brief: as §2
[6] = target: T2, DNA topoisomerase 2-alpha; assay: Inhibition of human topoisomerase 2-mediated relation of supercoiled DNA after 60 mins
[7] = system: Triticum aestivum; assay: Inhibition of wheat germ topoisomerase 1-mediated relaxation of supercoiled DNA at 1000 uM after 45 mins; method in brief: as §2
[8] = system: Triticum aestivum; assay: Inhibition of wheat germ topoisomerase 1-mediated relaxation of supercoiled DNA at 75 uM after 45 mins; method in brief: as §2
[9] = system: MCF7; assay: Growth inhibition of human MCF7 cells after 48 hrs by XTT assay; format: functional, cell-based; conditions: MCF7, 48 h
Method in brief: (§3)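 XTT assay; HeLa, MCF7 and HepG2 seeded at 1.5 × 104, 2 × 104 and 3.5 × 10^4 cells/well in DMEM with 10% heat-inactivated FBS and penicillin/streptomycin, grown 24 h at 37 °C in 5% CO2. Compound added in DMEM-PS (100–500 μM) for 48 h, then XTT 4 h; OD at 450 nm, reference 650 nm. Etoposide 100 μM positive control; mean ± SEM.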

[10] = target: T2, DNA topoisomerase 2-alpha; assay: Inhibition of human topoisomerase 2-mediated relation of supercoiled DNA at 100 uM after 60 mins
[11] = system: HepG2; assay: Growth inhibition of human HepG2 cells after 48 hrs by XTT assay; format: functional, cell-based; conditions: HepG2, 48 h; method in brief: as §3
[12] = target: T2, DNA topoisomerase 2-alpha; assay: Inhibition of human topoisomerase 2-mediated relation of supercoiled DNA at 100 to 1000 uM after 60 mins
[13] = system: HeLa; assay: Growth inhibition of human HeLa cells after 48 hrs by XTT assay; format: functional, cell-based; method in brief: as §3
[14] = target: T3, DNA topoisomerase 1 (Homo sapiens); assay: Inhibition of human topoisomerase 1-mediated relation of supercoiled DNA at 100 uM after 45 mins; method in brief: as §1
[15] = system: HepG2; assay: Growth inhibition of human HepG2 cells at 100 uM after 48 hrs by XTT assay; format: functional; conditions: HepG2, 48 h, read-out: GI; method in brief: as §3
[16] = system: MCF7; assay: Growth inhibition of human MCF7 cells at 100 uM after 48 hrs by XTT assay; format: functional; conditions: MCF7, 48 h, read-out: GI; method in brief: as §3
[17] = system: HeLa; assay: Growth inhibition of human HeLa cells at 100 uM after 48 hrs by XTT assay; format: functional; conditions: read-out: GI; method in brief: as §3
[18] = target: T2, DNA topoisomerase 2-alpha; assay: Inhibition of human topoisomerase 2-mediated relation of supercoiled DNA at 800 uM after 60 mins
[19] = target: T2, DNA topoisomerase 2-alpha; assay: Inhibition of human topoisomerase 2-mediated relation of supercoiled DNA at 400 uM after 60 mins

T2 sequence (P11388 whole entry): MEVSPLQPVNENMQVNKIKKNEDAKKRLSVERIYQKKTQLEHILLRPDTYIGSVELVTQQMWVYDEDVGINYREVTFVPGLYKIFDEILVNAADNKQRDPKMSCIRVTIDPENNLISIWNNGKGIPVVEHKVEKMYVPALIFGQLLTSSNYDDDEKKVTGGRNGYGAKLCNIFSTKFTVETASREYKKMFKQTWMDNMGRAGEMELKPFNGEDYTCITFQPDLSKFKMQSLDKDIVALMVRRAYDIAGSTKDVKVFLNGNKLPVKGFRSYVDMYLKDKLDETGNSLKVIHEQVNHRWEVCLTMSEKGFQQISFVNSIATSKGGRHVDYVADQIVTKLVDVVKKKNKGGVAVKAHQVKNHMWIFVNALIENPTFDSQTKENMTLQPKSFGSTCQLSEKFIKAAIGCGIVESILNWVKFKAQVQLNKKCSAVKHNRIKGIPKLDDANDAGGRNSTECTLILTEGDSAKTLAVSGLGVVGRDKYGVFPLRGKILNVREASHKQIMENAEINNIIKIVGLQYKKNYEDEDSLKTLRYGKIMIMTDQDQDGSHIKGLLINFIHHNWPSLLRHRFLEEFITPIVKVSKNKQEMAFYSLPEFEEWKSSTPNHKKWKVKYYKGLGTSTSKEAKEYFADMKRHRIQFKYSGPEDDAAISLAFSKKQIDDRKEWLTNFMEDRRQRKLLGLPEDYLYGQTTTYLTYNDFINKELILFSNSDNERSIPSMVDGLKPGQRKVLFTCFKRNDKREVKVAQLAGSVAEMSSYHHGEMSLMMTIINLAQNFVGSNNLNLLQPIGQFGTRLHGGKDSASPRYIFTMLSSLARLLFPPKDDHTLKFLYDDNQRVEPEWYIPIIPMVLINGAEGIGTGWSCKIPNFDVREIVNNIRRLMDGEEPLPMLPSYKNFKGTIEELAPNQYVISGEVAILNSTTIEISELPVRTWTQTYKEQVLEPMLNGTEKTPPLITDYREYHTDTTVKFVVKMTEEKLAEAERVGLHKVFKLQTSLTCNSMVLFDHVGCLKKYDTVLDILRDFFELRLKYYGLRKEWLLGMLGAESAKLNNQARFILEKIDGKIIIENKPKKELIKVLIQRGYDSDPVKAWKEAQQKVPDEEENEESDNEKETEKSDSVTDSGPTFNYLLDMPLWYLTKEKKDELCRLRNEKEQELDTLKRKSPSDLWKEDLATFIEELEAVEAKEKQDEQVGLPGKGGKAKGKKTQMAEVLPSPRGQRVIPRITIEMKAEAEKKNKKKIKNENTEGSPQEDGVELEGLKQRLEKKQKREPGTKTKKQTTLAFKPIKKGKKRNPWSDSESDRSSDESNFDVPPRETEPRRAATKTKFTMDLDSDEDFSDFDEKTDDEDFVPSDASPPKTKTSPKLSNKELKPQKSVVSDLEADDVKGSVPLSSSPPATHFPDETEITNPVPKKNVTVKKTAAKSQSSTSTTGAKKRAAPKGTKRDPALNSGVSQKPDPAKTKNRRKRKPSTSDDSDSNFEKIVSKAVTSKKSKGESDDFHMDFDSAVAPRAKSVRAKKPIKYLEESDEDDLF

C[C@@H]1O[C@@H](Oc2cc(O)c3c(=O)c(O[C@@H]4O[C@H](CO)[C@@H](O)[C@H](O)[C@H]4O[C@@H]4O[C@@H](C)[C@H](O)[C@@H](O)[C@H]4O)c(-c4ccc(O)cc4)oc3c2)[C@H](O)[C@H](O)[C@H]1O
IC50 [1]: 220 µM
inhibition [2]: Active
inhibition [3]: Active

C[C@@H]1O[C@@H](Oc2cc(O)c3c(=O)c(O[C@@H]4O[C@H](CO)[C@H](O)[C@H](O)[C@H]4O)c(-c4ccc(O)cc4)oc3c2)[C@H](O)[C@H](O)[C@H]1O
IC50 [1]: 180 µM
inhibition [4]: Active
inhibition [2]: Active
IC50 [5]: 200 µM
inhibition [3]: Active

CC(=O)OC[C@]1(O)CO[C@H](Oc2c(-c3ccc(O)cc3)oc3cc(O[C@@H]4O[C@@H](C)[C@H](O)[C@@H](O)[C@H]4O)cc(O)c3c2=O)[C@H]1O
IC50 [6]: 240 µM
inhibition [7]: 99%
IC50 [1]: 150 µM
inhibition [8]: 44%
inhibition [4]: Active
inhibition [2]: 88%
IC50 [9]: 350 µM
inhibition [10]: 22%
IC50 [11]: 410 µM
inhibition [12]: Dose-dependent effect
IC50 [13]: 350 µM
IC50 [5]: 120 µM
inhibition [3]: Active

C[C@@H]1O[C@@H](Oc2cc(O)c3c(=O)c(O[C@@H]4O[C@H](CO)[C@@H](O)[C@H](O)[C@H]4O)c(-c4ccc(O)cc4)oc3c2)[C@H](O)[C@H](O)[C@H]1O
IC50 [6]: 600 µM
IC50 [1]: 110 µM
inhibition [4]: Active
inhibition [2]: Active
inhibition [12]: Dose-dependent effect
IC50 [5]: 350 µM
inhibition [3]: 94%
inhibition [14]: 45%

COc1cc([C@@H]2c3cc4c(cc3[C@@H](O[C@@H]3O[C@@H]5CO[C@@H](C)O[C@H]5[C@H](O)[C@H]3O)[C@H]3COC(=O)[C@H]23)OCO4)cc(OC)c1O [ETOPOSIDE]
inhibition of growth at 100 µM [15]: 100%
inhibition of growth at 100 µM [16]: 100%
inhibition of growth at 100 µM [17]: 100%

C[C@@H]1O[C@@H](Oc2cc(O)c3c(=O)c(O[C@@H]4O[C@H](CO)[C@H](O)[C@H](O)[C@H]4O[C@@H]4O[C@@H](C)[C@H](O)[C@@H](O)[C@H]4O)c(-c4ccc(O)cc4)oc3c2)[C@H](O)[C@H](O)[C@H]1O
IC50 [1]: 260 µM
inhibition [4]: Active
inhibition [2]: Active
IC50 [5]: 150 µM
inhibition [3]: Active

C[C@@H]1O[C@@H](Oc2cc(O)c3c(=O)c(O[C@@H]4OC[C@H](O)[C@H](O)[C@H]4O)c(-c4ccc(O)cc4)oc3c2)[C@H](O)[C@H](O)[C@H]1O
IC50 [6]: 330 µM
IC50 [1]: 250 µM
inhibition [4]: Active
inhibition [2]: Active
inhibition [12]: Dose-dependent effect
IC50 [5]: 240 µM
inhibition [3]: Active

C[C@@H]1O[C@@H](Oc2cc(O)c3c(=O)c(O[C@H]4OC[C@@](O)(CO)[C@@H]4O)c(-c4ccc(O)cc4)oc3c2)[C@H](O)[C@H](O)[C@H]1O
inhibition [18]: 80%
IC50 [6]: 550 µM
inhibition [2]: Active
inhibition [12]: Dose-dependent effect
inhibition [19]: 44%
